# Screens (PubChem BioAssay)
# KCNK3 inh: human KCNK3 channel inhibition, primary screen. O14649. CHO-KCNK3 thallium flux, FluxOR fluorescence; stronger effect = lower value. B-score at 10 µM. 0.84% of 340,000 active. AID 602410;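 active = B-score under library mean minus 4 SD, starting fluorescence ratio at most library mean plus 5 SD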;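 also: more negative B-score means stronger inhibition of thallium flux through KCNK3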
# hERG rescue: shields human hERG channel from block by proarrhythmic agents | Q12809 | CHO-hERG, FluxOR thallium flux, dofetilide IC70 present | activation (rescue from dofetilide block), less the hit threshold, % at 10 µM | 0.51% of 310,000 active;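 active = activation above the mean of controls blocked by dofetilide plus 5 SD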;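 also: thallium influx through hERG after potassium depolarization seen as dye fluorescence rise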
# KCNQ1 pot: human KCNQ1 channel potentiation or activation | CHO-K1 KCNQ1, thallium flux FluxOR fluorescence; stronger effect = higher value | B-score at 10 µM | 0.35% of 310,000 active | AID 2648;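 active = fluorescence ratio B-score, a plate-corrected score, at least three library SD, with initial intensity B-score within 5 SD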
#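 System: Stable KCNQ1 CHO-K1 line | Incubation: 90 min dye loading and 20 min compound exposure, both at room temperature | Measure: Ratio B score | Medium: Assay buffer for compound exposure, DMSO matched across wells | Compound dosing: Single-concentration screen | Probe or stimulus: K+/Tl+ depolarizing stimulus | Measured by: Kinetic FluxOR fluorescence, 10 s baseline plus 110 s post-stimulus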
# KCNQ1 block: human KCNQ1 channel inhibition; P51787; CHO-K1 KCNQ1, FluxOR thallium flux fluorescence; stronger effect = higher value; B-score at 10 µM; 1.3% of 310,000 active; AID 2642;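 active = compounds whose thallium flux B-score, printed positive for inhibition, exceeds three library SD while starting fluorescence stays within three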;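 also: channel opened by potassium depolarization with thallium stimulus after 20 min compound exposure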
# KCNK9 inh: blocks the human KCNK9 two-pore domain potassium channel; Q9NPC2; HEK293 KCNK9, FluxOR thallium flux fluorescence; stronger effect = lower value; B-score at 10 µM; 1.2% of 310,000 active;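 active = ratio B-score over 3 SD below the library mean, with starting fluorescence within 5 SD of its mean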;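 also: negative B-score means less thallium flux so channel inhibition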
# Target sequence (Q9NPC2 whole entry, looked up, the tested form may be a part): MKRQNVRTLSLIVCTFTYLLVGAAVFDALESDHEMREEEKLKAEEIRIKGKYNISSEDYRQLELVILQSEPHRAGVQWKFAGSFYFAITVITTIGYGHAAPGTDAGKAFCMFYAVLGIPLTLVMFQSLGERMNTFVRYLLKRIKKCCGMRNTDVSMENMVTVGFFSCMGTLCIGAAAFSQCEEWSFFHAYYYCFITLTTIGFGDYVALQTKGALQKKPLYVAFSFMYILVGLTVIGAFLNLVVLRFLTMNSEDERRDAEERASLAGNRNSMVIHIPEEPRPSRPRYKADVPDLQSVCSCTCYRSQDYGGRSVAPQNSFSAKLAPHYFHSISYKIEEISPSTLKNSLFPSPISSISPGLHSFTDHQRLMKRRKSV
# KCNQ1 inh valid: human KCNQ1 channel inhibition, validation assay; AID 588353; inhibition, % at 10 µM; shares compounds with KCNQ1 block; 93% of 1,600 active; KCNQ1 cell line, FluxOR thallium flux fluorescence;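 active = primary screen active, with duplicate mean exceeding buffer control mean plus 3 SD of buffer wells, cut at about 28% in these data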;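 also: 0% = buffer control ratio and 100% = XE991 inhibitor control ratio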
# CHO KCNQ1 ctr: KCNQ1 inhibitor counter-screen hit in parental CHO cells | fluorescence ratio (Tl flux) at 10 µM | 21% of 1,600 active | parental CHO-K1, FluxOR thallium flux fluorescence ratio; stronger effect = lower value; zero means no signal rise above baseline | shares compounds with KCNQ1 block;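 active = mean of duplicate thallium-flux fluorescence ratios in parental host cells more than 5 SD below the buffer control mean, cut at about 0.38 in these data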;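 also: ratio is peak minus minimum fluorescence divided by baseline fluorescence; actives read low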
# KCNQ1 APC inh: confirmation of human KCNQ1 potassium channel inhibitors by electrophysiology | calls only at 10 µM | shares compounds with KCNQ1 block | AID 624120 | KCNQ1-CHO cells, automated patch clamp current | 20% of 490 active;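 active = KCNQ1 current drop exceeding 3 SD of negative control wells, seen in both duplicate runs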;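 also: steady state current during a 2 s step from -80 to +40 mV; negative values mean current inhibition and positive values mean potentiation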
# KCNQ2 inh: selectivity of KCNQ1 inhibitors: inhibition of rat KCNQ2 channel; shares compounds with KCNQ1 block; KCNQ2 cells, FluxOR thallium flux fluorescence; inhibition, % at 10 µM; 71% of 1,600 active;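 active = mean percent inhibition of the KCNQ2 thallium signal more than 5 SD above the buffer-only control wells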;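 also: KCNQ2 expressed in CHO cells; 0% = buffer control wells and 100% = XE-991 inhibitor control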
# KCNQ1 KCNE1 spec: KCNQ1 inhibitor that also blocks human KCNQ1/KCNE1 channel; shares compounds with KCNQ1 block; KCNQ1/KCNE1 cells, FluxOR thallium flux fluorescence; inhibition, % at 10 µM; 77% of 1,600 active;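 active = mean percent inhibition of duplicate wells above the buffer-only control mean plus 3 SD of those controls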;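 also: 0% = buffer only wells and 100% = XE-991 inhibitor control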
# * marks the source's active call; other numbers are inactive results; i = inactive; · = no result shown; + = active, no number. Only some compounds are listed: those with a hit (about 3.1% of all), similar ones and a draw of the others.
SMILES,KCNK3 inh,hERG rescue,KCNQ1 pot,KCNQ1 block,KCNK9 inh,KCNQ1 inh valid,CHO KCNQ1 ctr,KCNQ2 inh,KCNQ1 KCNE1 spec,others
O=C(Cc1cccc2ccccc12)NN1C(=O)CSC1=S,i,-6,i,i,i,·,·,·,·,
O=C(OCCN1C(=O)c2cccc3c(N4CCOCC4)ccc(c23)C1=O)c1ccc(Cl)cc1,i,-19,i,10*,i,+,0.087*,i,i,
Cc1cc2nc(CCN(C(=S)NCC(C)C)C3CCCC3)[nH]c2cc1C,i,-11,i,8*,i,167*,0.43,101%*,i,KCNQ1 APC inh=i
Cc1ccc2nc(/N=C(\N)NC(=O)NC3CCCCC3)nc(C)c2c1,i,-22,i,7*,i,56*,0.52,i,i,
Fc1ccc(CSc2nc3ccccc3[nH]2)c2ccccc12,i,-13,i,6*,i,124*,0.35*,107%*,124%*,
CCc1cc(C(=O)NNC(=S)Nc2cc(C)ccc2C)cs1,i,-3,i,i,i,·,·,·,·,
Cc1nc(-c2cccc(NC(=O)c3ccc(Br)o3)c2)cs1,i,-28,i,i,i,·,·,·,·,
O=C1C(=O)N(CCN2CCOCC2)C(c2cccnc2)/C1=C(/O)c1ccccc1 (configuration not stated),·,-8,i,i,i,·,·,·,·,
CCOC(=O)c1sc2nc(COC(=O)c3c(F)cccc3F)[nH]c(=O)c2c1C,i,-9,i,i,i,·,·,·,·,
Cn1c(=O)c2c(ncn2CCC(=O)N/N=C/c2ccccc2)n(C)c1=O,i,-5,i,i,i,·,·,·,·,
O=C(CC(Nc1ccccc1)C(=O)O)c1ccccc1 (configuration not stated),i,-14,i,i,i,·,·,·,·,
COc1ccc(-c2csc(Nc3ccc(S(=O)(=O)Nc4cc(OC)nc(OC)n4)cc3)n2)cc1,i,-13,i,i,i,·,·,·,·,
COc1ccc(OC)c(-c2csc(NC(=O)Cc3cc(OC)c(OC)c(OC)c3)n2)c1,i,-5,i,i,i,·,·,·,·,
COC(=O)c1ccc(Cl)c(NC(=O)NC23CC4CC(CC(C4)C2)C3)c1,i,-18,i,10*,i,131*,0.44,108%*,170%*,
CC(C)Oc1ccc(CNC(=S)Nc2ccccc2)cc1Cl,i,-7,i,7*,i,50*,0.55,59%*,75%*,
O=C(Nc1ccccc1N1CCCCC1)C1CCN(S(=O)(=O)c2ccccc2C(F)(F)F)CC1,i,-13,i,11*,i,64*,0.42,101%*,82%*,
O=C(Nc1cccnc1)c1cc(-c2ccccc2)on1,i,-1,i,i,i,·,·,·,·,
CCCCC(=O)OCC(=O)c1[nH]c(C)c(C(C)=O)c1C,i,-28,i,i,i,·,·,·,·,
O=C(Nc1ccccc1C(=O)Nc1nnc(C(F)(F)F)s1)c1ccccc1Cl,i,-13,i,6*,i,66*,0.45,65%*,i,
Cc1cc(OCC(=O)OCC(=O)N2CCc3ccccc3C2)ccc1Cl,i,·,·,·,·,·,·,·,·,
O=S(=O)(Oc1ccc(C(=S)N2CCOCC2)cc1)c1ccc(Cl)cc1,i,-4,i,8*,i,85*,0.46,i,65%*,
